# Target: MLL PHD3 finger (Homo sapiens, UniProt Q03164)
# Assay: NMR titration of histone peptides
# Assay type: binding
# Settings: 0.2 mM 15N-labeled PHD3, 12-mer histone tail peptide, 298K
# Outline: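 PHD3 finger (residues 1565-1627, wild type or mutant) was expressed as a GST fusion in E. coli BL21(DE3) pLysS grown in 15NH4Cl minimal medium. It was affinity-purified, GST-cleaved, size-exclusion purified and held in 25 mM d11-Tris pH 6.8, 150 mM KCl, 10 mM deuterated DTT and 7% 2H2O. 12-mer histone tail peptides were added stepwise to 0.2 mM protein, and normalized chemical shift changes were tracked in 1H,15N HSQC spectra.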
# Chain of MLL PHD3 finger (Q03164 1565-1627): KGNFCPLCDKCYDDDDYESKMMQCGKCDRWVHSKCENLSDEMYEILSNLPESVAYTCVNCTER
substance,measurement,value
H3K4me3: histone H3 tail peptide trimethylated at lysine 4 (biotinylated residues 1-21; 12-mer for NMR),exchange regime on NMR time scale,intermediate-to-fast exchange regime

# — paper PMC2886590 (Journal of molecular biology, 2010)
